ChEMBL document CHEMBL4152188, “Design, synthesis and biological evaluation of C(4) substituted monobactams as antibacterial agents against multidrug-resistant Gram-negative bacteria” (Eur J Med Chem, 2018)

Assays:
Format in all cases: functional
Escherichia coli [1] = assay: Antibacterial activity against extended-spectrum beta-lactamase producing Escherichia coli isolate 212648 after 18 hrs by CLSI broth microdilution method; conditions: isolate 212648, 18 h
Klebsiella pneumoniae [2] = assay: Selectivity index, ratio of MIC for against KPC-2 producing Klebsiella pneumoniae isolate 209632 to MIC for against KPC-2 producing Klebsiella pneumoniae isolate 209632 in presence of BPL
Escherichia coli [3] = assay: Antibacterial activity against extended-spectrum beta-lactamase producing Escherichia coli isolate 106342 after 18 hrs by CLSI broth microdilution method; conditions: isolate 106342, 18 h
Escherichia coli [4] = assay: Antibacterial activity against extended-spectrum beta-lactamase producing Escherichia coli isolate 209285 after 18 hrs in presence of BPL by CLSI broth microdilution method; conditions: isolate 209285, 18 h
Procedure, shortened: (§1)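 CLSI broth microdilution against clinical isolates (ESBL E. coli, KPC-2 MDR K. pneumoniae, IMP-4 MDR P. aeruginosa; five per species). Iron limitation: Mueller-Hinton broth supplemented with 16 mg/liter 2,2'-bipyridyl to complex iron and induce iron uptake systems. Read-out: MIC.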

Klebsiella pneumoniae [5] = assay: Selectivity index, ratio of MIC for against KPC-2 producing Klebsiella pneumoniae isolate 212423 to MIC for against KPC-2 producing Klebsiella pneumoniae isolate 212423 in presence of BPL
Escherichia coli [6] = assay: Selectivity index, ratio of MIC for against extended-spectrum beta-lactamase producing Escherichia coli isolate 208687 to MIC for extended-spectrum beta-lactamase producing Escherichia coli isolate 208687 in presence of BPL
Escherichia coli [7] = assay: Selectivity index, ratio of MIC for against extended-spectrum beta-lactamase producing Escherichia coli isolate 212648 to MIC for extended-spectrum beta-lactamase producing Escherichia coli isolate 212648 in presence of BPL
Klebsiella pneumoniae [8] = assay: Antibacterial activity against KPC-2 producing Klebsiella pneumoniae isolate 209735 after 18 hrs by CLSI broth microdilution method; conditions: isolate 209735, 18 h
Klebsiella pneumoniae [9] = assay: Antibacterial activity against KPC-2 producing Klebsiella pneumoniae isolate 212232 after 18 hrs in presence of BPL by CLSI broth microdilution method; conditions: isolate 212232, 18 h; procedure, shortened: as §1
Pseudomonas aeruginosa [10] = assay: Antibacterial activity against IMP-4 producing Pseudomonas aeruginosa isolate 207272 after 18 hrs in presence of BPL by CLSI broth microdilution method; conditions: isolate 207272, 18 h; procedure, shortened: as §1
Pseudomonas aeruginosa [11] = assay: Antibacterial activity against IMP-4 producing Pseudomonas aeruginosa isolate 209471 after 18 hrs in presence of BPL by CLSI broth microdilution method; conditions: isolate 209471, 18 h; procedure, shortened: as §1
Escherichia coli [12] = assay: Antibacterial activity against extended-spectrum beta-lactamase producing Escherichia coli isolate 209285 after 18 hrs by CLSI broth microdilution method; conditions: isolate 209285, 18 h
Klebsiella pneumoniae [13] = assay: Antibacterial activity against KPC-2 producing Klebsiella pneumoniae isolate 209735 after 18 hrs in presence of BPL by CLSI broth microdilution method; conditions: isolate 209735, 18 h; procedure, shortened: as §1
Klebsiella pneumoniae [14] = assay: Antibacterial activity against KPC-2 producing Klebsiella pneumoniae isolate 212229 after 18 hrs in presence of BPL by CLSI broth microdilution method; conditions: isolate 212229, 18 h; procedure, shortened: as §1
Klebsiella pneumoniae [15] = assay: Selectivity index, ratio of MIC for against KPC-2 producing Klebsiella pneumoniae isolate 212232 to MIC for against KPC-2 producing Klebsiella pneumoniae isolate 212232 in presence of BPL
Klebsiella pneumoniae [16] = assay: Antibacterial activity against KPC-2 producing Klebsiella pneumoniae isolate 209632 after 18 hrs by CLSI broth microdilution method; conditions: isolate 209632, 18 h
Pseudomonas aeruginosa [17] = assay: Antibacterial activity against IMP-4 producing Pseudomonas aeruginosa isolate 212886 after 18 hrs by CLSI broth microdilution method; conditions: isolate 212886, 18 h
Pseudomonas aeruginosa [18] = assay: Antibacterial activity against IMP-4 producing Pseudomonas aeruginosa isolate 207272 after 18 hrs by CLSI broth microdilution method; conditions: isolate 207272, 18 h
Klebsiella pneumoniae [19] = assay: Selectivity index, ratio of MIC for against KPC-2 producing Klebsiella pneumoniae isolate 212229 to MIC for against KPC-2 producing Klebsiella pneumoniae isolate 212229 in presence of BPL
Klebsiella pneumoniae [20] = assay: Antibacterial activity against KPC-2 producing Klebsiella pneumoniae isolate 212423 after 18 hrs in presence of BPL by CLSI broth microdilution method; conditions: isolate 212423, 18 h; procedure, shortened: as §1
Pseudomonas aeruginosa [21] = assay: Selectivity index, ratio of MIC for against IMP-4 producing Pseudomonas aeruginosa isolate 209321 to MIC for against IMP-4 producing Pseudomonas aeruginosa isolate 209321 in presence of BPL
Pseudomonas aeruginosa [22] = assay: Antibacterial activity against IMP-4 producing Pseudomonas aeruginosa isolate 212886 after 18 hrs in presence of BPL by CLSI broth microdilution method; conditions: isolate 212886, 18 h; procedure, shortened: as §1
Pseudomonas aeruginosa [23] = assay: Antibacterial activity against IMP-4 producing Pseudomonas aeruginosa isolate 209471 after 18 hrs by CLSI broth microdilution method; conditions: isolate 209471, 18 h
Escherichia coli [24] = assay: Antibacterial activity against extended-spectrum beta-lactamase producing Escherichia coli isolate 212648 after 18 hrs in presence of BPL by CLSI broth microdilution method; conditions: isolate 212648, 18 h; procedure, shortened: as §1
Pseudomonas aeruginosa [25] = assay: Antibacterial activity against IMP-4 producing Pseudomonas aeruginosa isolate 209321 after 18 hrs in presence of BPL by CLSI broth microdilution method; conditions: isolate 209321, 18 h; procedure, shortened: as §1
Escherichia coli [26] = assay: Antibacterial activity against extended-spectrum beta-lactamase producing Escherichia coli isolate 208687 after 18 hrs by CLSI broth microdilution method; conditions: isolate 208687, 18 h
Pseudomonas aeruginosa [27] = assay: Antibacterial activity against IMP-4 producing Pseudomonas aeruginosa isolate 209321 after 18 hrs by CLSI broth microdilution method; conditions: isolate 209321, 18 h
Pseudomonas aeruginosa [28] = assay: Antibacterial activity against IMP-4 producing Pseudomonas aeruginosa isolate 208247 after 18 hrs by CLSI broth microdilution method; conditions: isolate 208247, 18 h
Pseudomonas aeruginosa [29] = assay: Antibacterial activity against IMP-4 producing Pseudomonas aeruginosa isolate 208247 after 18 hrs in presence of BPL by CLSI broth microdilution method; conditions: isolate 208247, 18 h; procedure, shortened: as §1
Escherichia coli [30] = assay: Antibacterial activity against extended-spectrum beta-lactamase producing Escherichia coli isolate 208687 after 18 hrs in presence of BPL by CLSI broth microdilution method; conditions: isolate 208687, 18 h; procedure, shortened: as §1
Escherichia coli [31] = assay: Selectivity index, ratio of MIC for against extended-spectrum beta-lactamase producing Escherichia coli isolate 209285 to MIC for extended-spectrum beta-lactamase producing Escherichia coli isolate 209285 in presence of BPL
Escherichia coli [32] = assay: Antibacterial activity against Escherichia coli isolate 210737 after 18 hrs by CLSI broth microdilution method; conditions: isolate 210737, 18 h
Escherichia coli [33] = assay: Antibacterial activity against extended-spectrum beta-lactamase producing Escherichia coli isolate 106342 after 18 hrs in presence of BPL by CLSI broth microdilution method; conditions: isolate 106342, 18 h; procedure, shortened: as §1
Klebsiella pneumoniae [34] = assay: Antibacterial activity against KPC-2 producing Klebsiella pneumoniae isolate 212232 after 18 hrs by CLSI broth microdilution method; conditions: isolate 212232, 18 h
Escherichia coli [35] = assay: Selectivity index, ratio of MIC for against extended-spectrum beta-lactamase producing Escherichia coli isolate 106342 to MIC for extended-spectrum beta-lactamase producing Escherichia coli isolate 106342 in presence of BPL
Escherichia coli [36] = assay: Antibacterial activity against Escherichia coli isolate 210737 after 18 hrs in presence of BPL by CLSI broth microdilution method; conditions: isolate 210737, 18 h; procedure, shortened: as §1
Klebsiella pneumoniae [37] = assay: Selectivity index, ratio of MIC for against KPC-2 producing Klebsiella pneumoniae isolate 209735 to MIC for against KPC-2 producing Klebsiella pneumoniae isolate 209735 in presence of BPL
Klebsiella pneumoniae [38] = assay: Antibacterial activity against KPC-2 producing Klebsiella pneumoniae isolate 212423 after 18 hrs by CLSI broth microdilution method; conditions: isolate 212423, 18 h
Klebsiella pneumoniae [39] = assay: Antibacterial activity against KPC-2 producing Klebsiella pneumoniae isolate 209632 after 18 hrs in presence of BPL by CLSI broth microdilution method; conditions: isolate 209632, 18 h; procedure, shortened: as §1
Escherichia coli [40] = assay: Selectivity index, ratio of MIC for against Escherichia coli isolate 210737 to MIC for Escherichia coli isolate 210737 in presence of BPL
Klebsiella pneumoniae [41] = assay: Antibacterial activity against KPC-2 producing Klebsiella pneumoniae isolate 212229 after 18 hrs by CLSI broth microdilution method; conditions: isolate 212229, 18 h
Pseudomonas aeruginosa [42] = assay: Selectivity index, ratio of MIC for against IMP-4 producing Pseudomonas aeruginosa isolate 207272 to MIC for against IMP-4 producing Pseudomonas aeruginosa isolate 207272 in presence of BPL
Pseudomonas aeruginosa [43] = assay: Selectivity index, ratio of MIC for against IMP-4 producing Pseudomonas aeruginosa isolate 209471 to MIC for against IMP-4 producing Pseudomonas aeruginosa isolate 209471 in presence of BPL
Pseudomonas aeruginosa [44] = assay: Selectivity index, ratio of MIC for against IMP-4 producing Pseudomonas aeruginosa isolate 208247 to MIC for against IMP-4 producing Pseudomonas aeruginosa isolate 208247 in presence of BPL

CC(C)C(O/N=C(\C(=O)NC1C(=O)N(S(=O)(=O)O)C12CCCCC2)c1csc(N)n1)c1cc(=O)c(O)cn1O (centres undefined)
4: Selectivity Index (Klebsiella pneumoniae [37])
64 µg/mL: MIC (Escherichia coli [12]) | MIC (Pseudomonas aeruginosa [25]) | MIC (Pseudomonas aeruginosa [27]) | MIC (Pseudomonas aeruginosa [29])
1 µg/mL: MIC (Klebsiella pneumoniae [9])
32 µg/mL: MIC (Escherichia coli [3]) | MIC (Escherichia coli [26])
> 64 µg/mL: MIC (Escherichia coli [1]) | MIC (Pseudomonas aeruginosa [10]) | MIC (Pseudomonas aeruginosa [11]) | MIC (Pseudomonas aeruginosa [17]) | MIC (Pseudomonas aeruginosa [18]) | MIC (Pseudomonas aeruginosa [22]) | MIC (Pseudomonas aeruginosa [23]) | MIC (Escherichia coli [24]) | MIC (Pseudomonas aeruginosa [28])
2: Selectivity Index (Klebsiella pneumoniae [2]) | Selectivity Index (Klebsiella pneumoniae [5]) | Selectivity Index (Klebsiella pneumoniae [19]) | Selectivity Index (Escherichia coli [35]) | Selectivity Index (Escherichia coli [40])
4 µg/mL: MIC (Klebsiella pneumoniae [13]) | MIC (Klebsiella pneumoniae [14]) | MIC (Klebsiella pneumoniae [20]) | MIC (Escherichia coli [30]) | MIC (Klebsiella pneumoniae [39])
2 - 8: Selectivity Index (Escherichia coli [7])
16 µg/mL: MIC (Klebsiella pneumoniae [8]) | MIC (Escherichia coli [32]) | MIC (Escherichia coli [33]) | MIC (Klebsiella pneumoniae [34])
8 µg/mL: MIC (Escherichia coli [4]) | MIC (Klebsiella pneumoniae [16]) | MIC (Escherichia coli [36]) | MIC (Klebsiella pneumoniae [38]) | MIC (Klebsiella pneumoniae [41])
1: Selectivity Index (Pseudomonas aeruginosa [21])
8: Selectivity Index (Escherichia coli [6]) | Selectivity Index (Escherichia coli [31])
16: Selectivity Index (Klebsiella pneumoniae [15])

CC(C)C(O/N=C(\C(=O)N[C@@H]1C(=O)N(S(=O)(=O)O)[C@@H]1CSc1nc2ccccc2o1)c1csc(N)n1)c1cc(=O)c(O)cn1O (some centres undefined)
> 64 µg/mL: MIC (Pseudomonas aeruginosa [17]) | MIC (Pseudomonas aeruginosa [22]) | MIC (Pseudomonas aeruginosa [25]) | MIC (Pseudomonas aeruginosa [27])
2 µg/mL: MIC (Escherichia coli [1]) | MIC (Escherichia coli [3]) | MIC (Escherichia coli [4]) | MIC (Klebsiella pneumoniae [13]) | MIC (Klebsiella pneumoniae [16]) | MIC (Klebsiella pneumoniae [20]) | MIC (Klebsiella pneumoniae [39]) | MIC (Klebsiella pneumoniae [41])
0.5 µg/mL: MIC (Klebsiella pneumoniae [9]) | MIC (Escherichia coli [36])
4 µg/mL: MIC (Klebsiella pneumoniae [8]) | MIC (Escherichia coli [12]) | MIC (Escherichia coli [26]) | MIC (Klebsiella pneumoniae [34]) | MIC (Klebsiella pneumoniae [38])
1 µg/mL: MIC (Klebsiella pneumoniae [14]) | MIC (Escherichia coli [24]) | MIC (Escherichia coli [30]) | MIC (Escherichia coli [32]) | MIC (Escherichia coli [33])
4: Selectivity Index (Escherichia coli [6])
8: Selectivity Index (Klebsiella pneumoniae [15])
2: Selectivity Index (Klebsiella pneumoniae [5]) | Selectivity Index (Escherichia coli [7]) | Selectivity Index (Klebsiella pneumoniae [19]) | Selectivity Index (Escherichia coli [31]) | Selectivity Index (Escherichia coli [35]) | Selectivity Index (Klebsiella pneumoniae [37]) | Selectivity Index (Escherichia coli [40])
1: Selectivity Index (Klebsiella pneumoniae [2]) | Selectivity Index (Pseudomonas aeruginosa [42]) | Selectivity Index (Pseudomonas aeruginosa [43]) | Selectivity Index (Pseudomonas aeruginosa [44])
64 µg/mL: MIC (Pseudomonas aeruginosa [10]) | MIC (Pseudomonas aeruginosa [11]) | MIC (Pseudomonas aeruginosa [18]) | MIC (Pseudomonas aeruginosa [23]) | MIC (Pseudomonas aeruginosa [28]) | MIC (Pseudomonas aeruginosa [29])
